Reference: ChEMBL document CHEMBL1148475, “Nonpeptide luteinizing hormone-releasing hormone antagonists derived from erythromycin A: design, synthesis, and biological activity of cladinose replacement analogues” (J Med Chem, 2004)

Legend:
[1] = target: T1, Gonadotropin-releasing hormone receptor (Homo sapiens, UniProt P30968); test: In vitro binding affinity was determined against human Luteinizing hormone-releasing hormone (LHRH) receptor cloned in CHO cells; assay type: cell-based
T1 sequence (P30968 whole entry): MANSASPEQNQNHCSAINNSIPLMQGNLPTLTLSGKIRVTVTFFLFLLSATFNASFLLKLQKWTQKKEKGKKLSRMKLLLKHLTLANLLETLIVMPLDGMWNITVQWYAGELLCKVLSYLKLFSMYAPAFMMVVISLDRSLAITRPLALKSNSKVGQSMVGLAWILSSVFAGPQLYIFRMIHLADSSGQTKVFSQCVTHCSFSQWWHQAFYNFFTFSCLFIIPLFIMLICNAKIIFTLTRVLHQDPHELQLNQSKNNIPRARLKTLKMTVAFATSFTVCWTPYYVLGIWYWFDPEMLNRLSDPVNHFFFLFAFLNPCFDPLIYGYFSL

[2] = target: T2, Gonadotropin-releasing hormone receptor (Rattus norvegicus, UniProt P30969); test: In vitro binding affinity to rat luteinizing hormone-releasing hormone (LHRH) receptor cloned in CHO cells; assay type: cell-based
T2 sequence (P30969 whole entry): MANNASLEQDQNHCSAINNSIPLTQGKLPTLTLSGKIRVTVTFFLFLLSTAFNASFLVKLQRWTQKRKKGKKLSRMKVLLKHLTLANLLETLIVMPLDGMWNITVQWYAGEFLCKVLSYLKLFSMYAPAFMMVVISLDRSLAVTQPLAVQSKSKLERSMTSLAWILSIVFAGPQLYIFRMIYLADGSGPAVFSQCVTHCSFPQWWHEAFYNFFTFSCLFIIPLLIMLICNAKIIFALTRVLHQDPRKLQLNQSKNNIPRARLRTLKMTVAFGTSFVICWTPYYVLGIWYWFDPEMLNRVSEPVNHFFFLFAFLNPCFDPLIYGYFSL

[3] = target: T1, Gonadotropin-releasing hormone receptor; test: In vitro binding affinity to human luteinizing hormone-releasing hormone (LHRH) receptor cloned in CHO cells; assay type: cell-based
[4] = target: Gonadotropin-releasing hormone receptor (Rattus norvegicus, UniProt P30969); test: In vitro binding ability against Luteinizing hormone-releasing hormone release in rat pituitary cells; assay type: cell-based, Pituitary gland cell; conditions: read-out: pA2 (converted)
Method in brief: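 Functional antagonism of LH release measured in cultured rat pituitary cells; potency expressed as pA2.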

| SMILES | Ki [1] | Ki [2] | Ki [3] | Kb [4] | Log Ki ([3]; cho) |
| --- | --- | --- | --- | --- | --- |
| CC[C@H]1OC(=O)[C@H](C)[C@@H](OC(=O)N2CCOC2)[C@H](C)[C@@H](OC2O[C@H](C)C[C@H](N(C)C(C)C)[C@H]2O)[C@@](C)(OC)C[C@@H](C)C(=O)[C@H](C)[C@H]2N(CCc3ccc(Cl)cc3)C(=O)O[C@]12C (stereo partly drawn) | 0.2 µM | – | – | – | – |
| CC[C@H]1OC(=O)[C@H](C)[C@@H](O)[C@H](C)[C@@H](OC2O[C@H](C)C[C@H](N(C)C(C)C)[C@H]2O)[C@@](C)(OC)C[C@@H](C)C(=O)[C@H](C)[C@H]2N(CCc3ccc(Cl)cc3)C(=O)O[C@]12C (stereo partly drawn) | – | 2.51 µM | 10 µM | – | – |
| CC[C@H]1OC(=O)[C@H](C)[C@@H](OC(=O)N2C(=O)OC[C@@H]2C)[C@H](C)[C@@H](OC2O[C@H](C)C[C@H](N(C)CC3CC3)[C@H]2O)[C@@](C)(OC)C[C@@H](C)C(=O)[C@H](C)[C@H]2N(CCc3ccc(F)c(Cl)c3)C(=O)O[C@]12C (stereo partly drawn) | – | 0.000107 µM | 0.000331 µM | 0.000479 µM | – |
| CC[C@H]1OC(=O)[C@H](C)[C@@H](OC(=O)N2CCNC2=O)[C@H](C)[C@@H](OC2O[C@H](C)C[C@H](N(C)C(C)C)[C@H]2O)[C@@](C)(OC)C[C@@H](C)C(=O)[C@H](C)[C@H]2N(CCc3ccc(Cl)cc3)C(=O)O[C@]12C (stereo partly drawn) | – | 0.219 µM | 2.04 µM | – | – |
| CC[C@H]1OC(=O)[C@H](C)[C@@H](OC(=O)N2CCCC2)[C@H](C)[C@@H](OC2O[C@H](C)C[C@H](N(C)C(C)C)[C@H]2O)[C@@](C)(OC)C[C@@H](C)C(=O)[C@H](C)[C@H]2N(CCc3ccc(Cl)cc3)C(=O)O[C@]12C (stereo partly drawn) | – | 0.112 µM | 1.62 µM | – | – |
| CC[C@H]1OC(=O)[C@H](C)[C@@H](OC(=O)N2CC(C)OC2=O)[C@H](C)[C@@H](OC2O[C@H](C)C[C@H](N(C)C(C)C)[C@H]2O)[C@@](C)(OC)C[C@@H](C)C(=O)[C@H](C)[C@H]2N(CCc3ccc(Cl)cc3)C(=O)O[C@]12C (stereo partly drawn) | – | 0.00794 µM | 0.0363 µM | – | – |
| CC[C@H]1OC(=O)[C@H](C)[C@@H](OC(=O)C2CCOC2)[C@H](C)[C@@H](OC2O[C@H](C)C[C@H](N(C)C(C)C)[C@H]2O)[C@@](C)(OC)C[C@@H](C)C(=O)[C@H](C)[C@H]2N(CCc3ccc(Cl)cc3)C(=O)O[C@]12C (stereo partly drawn) | – | 0.0141 µM | 0.214 µM | – | – |
| CC[C@H]1OC(=O)[C@H](C)[C@@H](OC(=O)CC(C)C)[C@H](C)[C@@H](OC2O[C@H](C)C[C@H](N(C)C(C)C)[C@H]2O)[C@@](C)(OC)C[C@@H](C)C(=O)[C@H](C)[C@H]2N(CCc3ccc(Cl)cc3)C(=O)O[C@]12C (stereo partly drawn) | – | 0.141 µM | 2.04 µM | – | – |
| CC[C@H]1OC(=O)[C@H](C)[C@@H](OC(=O)N2C(=O)OC[C@@H]2C)[C@H](C)[C@@H](OC2O[C@H](C)C[C@H](N(C)C3CCCC3)[C@H]2O)[C@@](C)(OC)C[C@@H](C)C(=O)[C@H](C)[C@H]2N(CCc3ccc(Cl)cc3)C(=O)O[C@]12C (stereo partly drawn) | – | 0.00117 µM | 0.038 µM | – | – |
| CC[C@H]1OC(=O)[C@H](C)[C@@H](OC2C[C@@](C)(OC)[C@@H](O)[C@H](C)O2)[C@H](C)[C@@H](OC2O[C@H](C)C[C@H](N(C)C(C)C)[C@H]2O)[C@@](C)(OC)C[C@@H](C)C(=O)[C@H](C)[C@H]2N(CCc3ccc(Cl)cc3)C(=O)O[C@]12C (stereo partly drawn) | – | 0.00447 µM | 0.0224 µM | – | – |
| CC[C@H]1OC(=O)[C@H](C)[C@@H](OC(=O)N2C(=O)OC[C@@H]2C)[C@H](C)[C@@H](OC2O[C@H](C)C[C@H](N(C)C(C)C)[C@H]2O)[C@@](C)(OC)C[C@@H](C)C(=O)[C@H](C)[C@H]2N(CCc3ccc(Cl)c(Cl)c3)C(=O)O[C@]12C (stereo partly drawn) | – | 0.000234 µM | 0.0151 µM | 0.00178 µM | – |
| CC[C@H]1OC(=O)[C@H](C)[C@@H](OC(=O)N2CCOC2=O)[C@H](C)[C@@H](OC2O[C@H](C)C[C@H](N(C)C(C)C)[C@H]2O)[C@@](C)(OC)C[C@@H](C)C(=O)[C@H](C)[C@H]2N(CCc3ccc(Cl)cc3)C(=O)O[C@]12C (stereo partly drawn) | – | 0.00214 µM | 0.115 µM | – | – |
| CC[C@H]1OC(=O)[C@H](C)[C@@H](OC(=O)N2C(=O)O[C@H](C)[C@@H]2C)[C@H](C)[C@@H](OC2O[C@H](C)C[C@H](N(C)C(C)C)[C@H]2O)[C@@](C)(OC)C[C@@H](C)C(=O)[C@H](C)[C@H]2N(CCc3ccc(Cl)cc3)C(=O)O[C@]12C (stereo partly drawn) | – | 0.00288 µM | – | – | < -7 |
| CC[C@H]1OC(=O)[C@H](C)[C@@H](OC(=O)N2C(=O)OCC2(C)C)[C@H](C)[C@@H](OC2O[C@H](C)C[C@H](N(C)C(C)C)[C@H]2O)[C@@](C)(OC)C[C@@H](C)C(=O)[C@H](C)[C@H]2N(CCc3ccc(Cl)cc3)C(=O)O[C@]12C (stereo partly drawn) | – | 0.00891 µM | 0.0794 µM | – | – |
| CC[C@H]1OC(=O)[C@H](C)[C@@H](OC(=O)N2CCOCC2)[C@H](C)[C@@H](OC2O[C@H](C)C[C@H](N(C)C(C)C)[C@H]2O)[C@@](C)(OC)C[C@@H](C)C(=O)[C@H](C)[C@H]2N(CCc3ccc(Cl)cc3)C(=O)O[C@]12C (stereo partly drawn) | – | 0.427 µM | 5.62 µM | – | – |
| CC[C@H]1OC(=O)[C@H](C)[C@@H](OC(=O)N2C(=O)OC[C@@H]2C)[C@H](C)[C@@H](OC2O[C@H](C)C[C@H](N(C)C(C)C)[C@H]2O)[C@@](C)(OC)C[C@@H](C)C(=O)[C@H](C)[C@H]2N(CCc3ccc(Cl)cc3)C(=O)O[C@]12C (stereo partly drawn) | – | 0.00288 µM | 0.0186 µM | – | – |
| CC[C@H]1OC(=O)[C@H](C)[C@@H](OC(=O)N2CCOC2C)[C@H](C)[C@@H](OC2O[C@H](C)C[C@H](N(C)C(C)C)[C@H]2O)[C@@](C)(OC)C[C@@H](C)C(=O)[C@H](C)[C@H]2N(CCc3ccc(Cl)cc3)C(=O)O[C@]12C (stereo partly drawn) | – | 0.12 µM | 0.794 µM | – | – |
| CC[C@H]1OC(=O)[C@H](C)[C@@H](OC(=O)N2C(=O)OC[C@@H]2C)[C@H](C)[C@@H](OC2O[C@H](C)C[C@H](N(C)C3CCCC3)[C@H]2O)[C@@](C)(OC)C[C@@H](C)C(=O)[C@H](C)[C@H]2N(CCc3ccc(Cl)c(Cl)c3)C(=O)O[C@]12C (stereo partly drawn) | – | 0.000692 µM | 0.00562 µM | 0.000135 µM | – |
| CC[C@H]1OC(=O)[C@H](C)[C@@H](OC(=O)N2C(=O)OC[C@H]2CC(C)C)[C@H](C)[C@@H](OC2O[C@H](C)C[C@H](N(C)C(C)C)[C@H]2O)[C@@](C)(OC)C[C@@H](C)C(=O)[C@H](C)[C@H]2N(CCc3ccc(Cl)cc3)C(=O)O[C@]12C (stereo partly drawn) | – | 0.692 µM | 0.275 µM | – | – |
| CC[C@H]1OC(=O)[C@H](C)[C@@H](OC(=O)N2C(=O)OC[C@@H]2C)[C@H](C)[C@@H](O[C@@H]2O[C@H](C)C[C@H](N(C)CC3CC3)[C@H]2O)[C@@](C)(OC)C[C@@H](C)C(=O)[C@H](C)[C@H]2N(CCc3ccc(Cl)c(Cl)c3)C(=O)O[C@]12C | – | 0.000676 µM | 0.00186 µM | 0.00174 µM | – |
| CC[C@H]1COC(=O)N1C(=O)O[C@H]1[C@H](C)[C@@H](OC2O[C@H](C)C[C@H](N(C)C(C)C)[C@H]2O)[C@@](C)(OC)C[C@@H](C)C(=O)[C@H](C)[C@H]2N(CCc3ccc(Cl)cc3)C(=O)O[C@]2(C)[C@@H](CC)OC(=O)[C@@H]1C (stereo partly drawn) | – | 0.00631 µM | 0.0661 µM | – | – |
| CC[C@H]1OC(=O)[C@H](C)[C@@H](OC(=O)N2CCN(C)C2=O)[C@H](C)[C@@H](OC2O[C@H](C)C[C@H](N(C)C(C)C)[C@H]2O)[C@@](C)(OC)C[C@@H](C)C(=O)[C@H](C)[C@H]2N(CCc3ccc(Cl)cc3)C(=O)O[C@]12C (stereo partly drawn) | – | 1.23 µM | 4.68 µM | – | – |
| CC[C@H]1OC(=O)[C@H](C)[C@@H](OC(=O)C2CCCC2)[C@H](C)[C@@H](OC2O[C@H](C)C[C@H](N(C)C(C)C)[C@H]2O)[C@@](C)(OC)C[C@@H](C)C(=O)[C@H](C)[C@H]2N(CCc3ccc(Cl)cc3)C(=O)O[C@]12C (stereo partly drawn) | – | 0.0501 µM | 0.631 µM | – | – |
| CC[C@H]1OC(=O)[C@H](C)[C@@H](OC(=O)N2C(=O)OC[C@H]2C)[C@H](C)[C@@H](OC2O[C@H](C)C[C@H](N(C)C(C)C)[C@H]2O)[C@@](C)(OC)C[C@@H](C)C(=O)[C@H](C)[C@H]2N(CCc3ccc(Cl)cc3)C(=O)O[C@]12C (stereo partly drawn) | – | 0.00525 µM | 0.049 µM | – | – |
| CCC1CN(C(=O)O[C@H]2[C@H](C)[C@@H](OC3O[C@H](C)C[C@H](N(C)C(C)C)[C@H]3O)[C@@](C)(OC)C[C@@H](C)C(=O)[C@H](C)[C@H]3N(CCc4ccc(Cl)cc4)C(=O)O[C@]3(C)[C@@H](CC)OC(=O)[C@@H]2C)C(=O)O1 (stereo partly drawn) | – | 0.0182 µM | 0.562 µM | – | – |
